Test results: the RNAGym collection of RNA variant scans (doi:10.1126/science.aae0568)
Variants at the floor of the assay were thinned out.

B1: tRNA (parent)
chain: GUUCCGUUGGCGUAAUGGUAACGCGUCUCCCUCCUAAGGAGAAGACUGCGGGUUCGAGUCCCGUACGGAACG

Variants of: B1
Experiment: yeast fitness relative to wild type (ratio to wild type); higher = fitter; tRNA-Arg(CCU), competitive growth, 37 C, YPD
Procedure, shortened: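 Genotype frequency changes were the basis for Darwinian fitness relative to wild type. The frequencies came from 100-nucleotide paired-end sequencing of gene amplicons from the start population and each end population of pooled yeast strains with tRNA-Arg(CCU) gene variants at the native locus. Competition ran in YPD at 37°C for 24 hours in six replicates, genotypes needed ≥ 100 starting reads, and estimates < 0.5 were set to 0.5.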

| Variant | yeast fitness |
| --- | --- |
| A14G U26G U54G A69U | ≤ 0.5 |
| A14G G17C G39A | ≤ 0.5 |
| A14G U54G A70C | ≤ 0.5 |
| A14G U19A C34U | ≤ 0.5 |
| A14G U19G C46U A57G A70C | ≤ 0.5 |
| A14G G63C | 0.78 |
| A14G G38A A43G | ≤ 0.5 |
| A14G G44C | 0.928 |
| A14G G44A | 0.894 |
| A14G G23C C27A | ≤ 0.5 |
| A14G G56A | 0.805 |
| A14G G39C C55A A65G | ≤ 0.5 |
| A14U A20G C30G A42C A70G | ≤ 0.5 |
| A14G G48A G68A | ≤ 0.5 |
| A14U A20C C22U C24U C49G U53A G56C | 0.547 |
| A14G U47G C62U | ≤ 0.5 |
| A14G G68C | 0.78 |
| A14G G68U | 0.826 |
| A14U A20U A42G A65C A69C A70G | ≤ 0.5 |
| A14G G23C C29A | ≤ 0.5 |
| A14G G25A | 0.856 |
| A14G G25C | 0.976 |
| A14G G23C C27A G51A | ≤ 0.5 |
| A14G U26C U28A A65U | ≤ 0.5 |

| Variant | yeast fitness |
| --- | --- |
| A14G G17A A37G | 0.536 |
| A14U A21C A36C C49A C66G | ≤ 0.5 |
| A14U A15G A45C G50A C62U | 0.526 |
| A14G U53A | 0.63 |
| A14G U53C | 0.775 |
| A14G G25A C30A A42C | ≤ 0.5 |
| A14G G18A U26A A70C | ≤ 0.5 |
| A14G G18C C29G G56C | ≤ 0.5 |
| A14G U32C | 0.931 |
| A14U A20G A69C | ≤ 0.5 |
| A14G U26C | 0.879 |
| A14G G17C C24U C49U A69U | ≤ 0.5 |
| A14G G25A C46G A57C | ≤ 0.5 |
| A14G G25A C30A G52C | 0.548 |
| A14G G17A A37U C62G | ≤ 0.5 |
| A14G U16A C33A C55U | 0.67 |
| A14G U19A | 0.809 |
| A14G U19G | 0.856 |
| A14G G44A C46A G52A C66U | ≤ 0.5 |
| A14G G50C A69U | ≤ 0.5 |
| A14G G41A | 0.981 |
| A14U A15U C49A G51C U59A | ≤ 0.5 |
| A14U A20C C31G C66A | ≤ 0.5 |
| A14G U28C G68A | ≤ 0.5 |

| Variant | yeast fitness |
| --- | --- |
| A14G G23A C29G G68C | ≤ 0.5 |
| A14G U32A C62U | ≤ 0.5 |
| A14G U32C A42C A57U C61G | ≤ 0.5 |
| A14G G58C A65C | 0.593 |
| A14G U47A A69C | ≤ 0.5 |
| A14G G44A A57U | 0.576 |
| A14U A15C C31G G50A | 0.665 |
| A14G G18C A21U C29G C66U | ≤ 0.5 |
| A14G G48C U64C | 0.715 |
| A14G G48C U64G | 0.503 |
| A14G U47C G68A | ≤ 0.5 |
| A14G U16G A36U G68C | ≤ 0.5 |
| A14U A20C C27U U35C G48A A70U | ≤ 0.5 |
| A14G U32C A42G U59C | ≤ 0.5 |
| A14G G52C A70U | ≤ 0.5 |
| A14U A20C C31U A37G | ≤ 0.5 |
| A14U A15G C49G | ≤ 0.5 |
| A14U A15C C24A U26A G50C | 0.544 |
| A14G G18A C30U | 0.809 |
| A14G U35C C62G A65G | 0.635 |
| A14G G18C G50C | ≤ 0.5 |
| A14U A20G C24A C31U C33U A37U G48A A69U | ≤ 0.5 |
| A14G G18A A21U U26C G48A | ≤ 0.5 |
| A14G G48A C61A G68U | ≤ 0.5 |

| Variant | yeast fitness |
| --- | --- |
| A14U A20C C24A | 0.554 |
| A14U A20C C24U | ≤ 0.5 |
| A14G U19G G48C U54G A65C | ≤ 0.5 |
| A14G U26C A37G | ≤ 0.5 |
| A14G G58C | 0.989 |
| A14G U59C | 0.923 |
| A14G U59G | 0.774 |
| A14U A20U A36U | 0.568 |
| A14U A20G G44C | ≤ 0.5 |
| A14U A20G | 0.749 |
| A14U A20U | 0.588 |
| A14G G18C G52C C55A | ≤ 0.5 |
| A14G G38C A65C | ≤ 0.5 |
| A14U A15G A43C G52A G56A C62G A65G | 0.607 |
| A14G U47C | 0.871 |
| A14G U47A | 0.776 |
| A14G U47G | 0.516 |
| A14G U19C C31G A37U A65U | ≤ 0.5 |
| A14U A15G U53G | ≤ 0.5 |
| A14G G39C G68A A70U | ≤ 0.5 |
| A14G G23A G38C C46U | 0.621 |
| A14U A15U C27A C29G G44C C66A A70G | ≤ 0.5 |
| A14G U28C C61U | 0.577 |
| A14G U26C A37G G67A | 0.539 |

| Variant | yeast fitness |
| --- | --- |
| A14U A15G A21C | 0.536 |
| A14G G18A U26A | ≤ 0.5 |
| A14G G44A G67C | ≤ 0.5 |
| A14G G17C C55A | ≤ 0.5 |
| A14G G56A G67C | ≤ 0.5 |
| A14G U19C U59A | ≤ 0.5 |
| A14G U16A C24G A45G C62A A69C | ≤ 0.5 |
| A14G G41A U47A | 0.591 |
| A14G G18C | 0.559 |
| A14G G50A | 0.907 |
| A14G U19C U35C A40G | ≤ 0.5 |
| A14G G50C C66U | ≤ 0.5 |
| A14G U16G C24G U26C U47G G50C | 0.515 |
| A14G G39C U47C | ≤ 0.5 |
| A14G U16G C29G G58A | ≤ 0.5 |
| A14G G48C G50A | 0.546 |
| A14G G18A U32A G44A A65C | ≤ 0.5 |
| A14G U28C | 0.692 |
| A14G U28C A40U | 0.691 |
| A14G G67C | 0.763 |
| A14G G18C C31A A69U | ≤ 0.5 |
| A14U A20C U28C C46U G58A | 0.678 |
| A14G U26G A43C C46A | ≤ 0.5 |
| A14G G17A A37U A43U C62G | ≤ 0.5 |

| Variant | yeast fitness |
| --- | --- |
| A14G G23A U35C A37C | 0.5 |
| A14G U19C A21U G68U | ≤ 0.5 |
| A14G U35G A40G A57G | ≤ 0.5 |
| A14G G48A | 0.868 |
| A14G U35A A42U C46G G56A | 0.524 |
| A14G G23A | 0.559 |
| A14G G23C | 0.692 |
| A14G G39C | 0.678 |
| A14G G52A G56C A65G | ≤ 0.5 |
| A14G U26G G52C C60A | 0.616 |
| A14G G17C C24U A69U | ≤ 0.5 |
| A14G G48C C62U | 0.654 |
| A14U A21C A36C C49A A65G C66G | 0.567 |
| A14G G68U A70U | ≤ 0.5 |
| A14G G25C C31U | 0.692 |
| A14G U35A | 0.561 |
| A14G U35C | 0.635 |
| A14G G39C A70U | 0.717 |
| A14U A20U G63A | ≤ 0.5 |
| A14U A15C G25C | ≤ 0.5 |
| A14G G17C G58C | ≤ 0.5 |
| A14G U26C G68A | 0.557 |
| A14U A15C G39C | 0.546 |
| A14U A15G A65G | ≤ 0.5 |

| Variant | yeast fitness |
| --- | --- |
| A14G G17A C34U C55G | ≤ 0.5 |
| A14G G23A C27G | ≤ 0.5 |
| A14G G18C C24G U28C C30U G48C U53A | 0.665 |
| A14G G25A A40U C49U C60A G63A | ≤ 0.5 |
| A14U A20U C66U G67A | ≤ 0.5 |
| A14G U35G G52C | ≤ 0.5 |
| A14G G25A A69U | 0.77 |
| A14U A15G C34G C61U | ≤ 0.5 |
| A14G G25A U32A | 0.56 |
| A14G U16C | 0.897 |
| A14G U16G | 0.742 |
| A14G G23A C34A | ≤ 0.5 |
| A14U A15C C31G A43U A70G | 0.556 |
| A14G G38C A57G A70G | ≤ 0.5 |
| A14G G23A A40U A42C G58C | ≤ 0.5 |
| A14G U19C A20U | 0.773 |
| A14G U26C C30U | 0.567 |
| A14U A15C C31A | ≤ 0.5 |
| A14G U28G C29U C49U U54A C55U A70C | 0.603 |
| A14G G58A A65U | 0.782 |
| A14G G18C C29G C34U A45C | ≤ 0.5 |
| A14G G25C G51C C60U G67A | ≤ 0.5 |
| A14U A20U G52U | 0.591 |
